Laboratory results: ChEMBL document CHEMBL5096187, “Efficient Synthesis and Bioevaluation of Novel Dual Tubulin/Histone Deacetylase 3 Inhibitors as Potential Anticancer Agents” (J Med Chem, 2021)
The source made the active and inactive calls. The rule behind the calls is not given here.

Tests used:
HCT-116 = assay: Antiproliferative activity against human HCT-116 cells assessed as inhibition of cell viability measured for 48 hrs by microplate reader based MTT assay; assay type: functional; conditions: HCT-116, 48 h
Summary of the method: (§1)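 Cells grown in RPMI-1640 with 10% FBS and seeded at 5000 cells/well. After overnight attachment, compound was added in medium with 0.1% DMSO for 48 h at 37 °C. Read-out was MTT for HCT-116, B16-F10 and A549, and CCK-8 for Jurkat (0.5 mg/mL, 4 h), with absorbance at 570 nm. IC50 from nonlinear regression; at least three independent experiments.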

B16-F10 [1] = assay: Antiproliferative activity against mouse B16-F10 cells assessed as inhibition of cell viability measured for 48 hrs by microplate reader based MTT assay; assay type: functional; conditions: B16-F10, 48 h; summary of the method: as §1
Jurkat = assay: Antiproliferative activity against human Jurkat cells assessed as inhibition of cell viability measured for 48 hrs by microplate reader based CCK-8 assay; assay type: functional
A549 = assay: Antiproliferative activity against human A549 cells assessed as inhibition of cell viability measured for 48 hrs by microplate reader based CCK-8 assay; assay type: functional; conditions: A549, 48 h
[2] = Antiproliferative activity against human YCC-11 cells assessed as inhibition of cell viability; assay type: functional, cell-based
[3] = Antiproliferative activity against human YCC3/7 cells assessed as inhibition of cell viability; assay type: functional, cell-based
B16-F10 [4] = assay: Induction of cell cycle arrest in mouse B16-F10 cells assessed as accumulation of cells in G2/M phase at 100 nM measured after 48 hrs by PI/RNaseA staining based flow cytometry analysis (Rvb= 5.76%); assay type: functional
B16-F10 [5] = assay: Induction of apoptosis in mouse B16-F10 cells assessed as viable cells at 100 nM incubated for 48 hrs by Annexin V-FITC/PI analysis (reference value: 98.3 %); assay type: functional; conditions: read-out: Activity
B16-F10 [6] = assay: Induction of apoptosis in mouse B16-F10 cells assessed as early apoptotic cells at 100 nM incubated for 48 hrs by Annexin V-FITC/PI analysis (reference value: 1.68 %); assay type: functional
B16-F10 [7] = assay: Induction of apoptosis in mouse B16-F10 cells assessed as late apoptotic cells at 100 nM incubated for 48 hrs by Annexin V-FITC/PI analysis (reference value: 0.00 %); assay type: functional
B16-F10 [8] = assay: Induction of apoptosis in mouse B16-F10 cells assessed as necrotic cells at 100 nM incubated for 48 hrs by Annexin V-FITC/PI analysis (reference value: 0.012 %); assay type: functional
B16-F10 [9] = assay: Upregulation of AC-H3 in mouse B16-F10 cells incubated for 12 hrs by Western blot analysis; assay type: functional, cell-based; conditions: dose 20-200 nM, DDE = dose-dependent effect
Summary of the method: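 B16-F10 cells (5 × 10⁵/well) treated 12 h with DMSO or compound, lysed in RIPA buffer. 30 μg protein separated by SDS-PAGE and blotted onto PVDF. Blocked 5% BSA 2 h, primary antibody overnight at 4 °C, secondary 1.5 h. Ac-H3 probed, with histone H3 and GAPDH as loading controls; band density quantified; three independent experiments.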

B16-F10 [10] = assay: Antitumor activity against mouse B16-F10 cells allografted in C57BL/6 mouse assessed as tumor growth inhibition at 10 mg/kg, ip administered for 14 days; assay type: functional; conditions: B16-F10, 336 h, time 14 day, read-out: TGI
Summary of the method: (§2)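 C57BL/6 mice were inoculated subcutaneously with 3×10⁵ B16-F10 cells in PBS and randomized (n = 8). Drugs in ethanol/polyoxyethylene castor oil/saline (1.25:1.25:7.5) or vehicle alone were given i.p. once daily for 14 days. Mice were sacrificed at day 14 and tumors weighed; TGI(%) = [1 − Wt/Wv] × 100 using mean tumor weights.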

B16-F10 [11] = assay: Antitumor activity against mouse B16-F10 cells allografted in C57BL/6 mouse assessed as reduction in tumor weight at 10 mg/kg, ip administered for 14 days in presence of (2-phenylthiazol-4-yl)(3,4,5-trimethoxyphenyl)methanone; assay type: functional, organism-based; conditions: time 14.0 day; summary of the method: as §2
[12] = Toxicity in C57BL/6 mouse allografted with mouse B16-F10 cells assessed as morphological abnormalities in kidney at 10 mg/kg, ip administered for 14 days by H and E staining based analysis; assay type: organism-based; conditions: in vivo, 336 h, time 14 day
Summary of the method: (§3)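 C57BL/6 mice with subcutaneous B16-F10 allografts, n = 8 per group, given i.p. injections once daily for 14 days. Single agents at 10 mg/kg; combination at 5 + 5 mg/kg. Vehicle: ethanol/polyoxyethylene castor oil/saline 1.25:1.25:7.5. Liver and kidney fixed in 4% paraformaldehyde, paraffin-embedded, H&E stained and examined by microscopy.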

[13] = Toxicity in C57BL/6 mouse allografted with mouse B16-F10 cells assessed as morphological abnormalities in kidney at 5 mg/kg, ip administered for 14 days in presence of (2-phenylthiazol-4-yl)(3,4,5-trimethoxyphenyl)methanone by H and E staining based analysis; assay type: organism-based; conditions: in vivo, 336 h, time 14 day; summary of the method: as §3
[14] = Cardiotoxicity in C57BL/6 mouse ssessed as shortening of QTc level by ECG analysis; assay type: toxicity
Summary of the method: (§4)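 Mice aged 6–8 weeks dosed by intragastric gavage once daily for 14 days; ECG and heart rate recorded on a PowerLab system.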

[15] = Cardiotoxicity in C57BL/6 mouse ssessed as shortening of QTc level in presence of (2-phenylthiazol-4-yl)(3,4,5-trimethoxyphenyl)methanone by ECG analysis; assay type: toxicity; summary of the method: as §4
[16] = In vivo inhibition of HDAC in tumor of mouse B16-F10 cells xenografted in C57BL/6 mouse assessed as increase in acetylated histone-H3 expression by […] immunohistochemistry method; assay type: functional; design: scale not given: the % may be the effect or the level left
Summary of the method: (§5)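 Tumors from the 14-day i.p. B16-F10 study were formalin-fixed and paraffin-embedded. Sections were deparaffinized, treated with 3% H2O2, and antigen-retrieved at pH 9 and 80 °C overnight. Blocked with milk, incubated with anti-Ac-H3 at 4 °C overnight, then IgG secondary and hematoxylin counterstain. Ac-H3-positive ratio quantified from images.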

[17] = In vivo inhibition of HDAC in tumor of mouse B16-F10 cells xenografted in C57BL/6 mouse assessed as increase in acetylated histone-H3 expression in presence of (2-phenylthiazol-4-yl)(3,4,5-trimethoxyphenyl)methanone by […] immunohistochemistry method; assay type: functional; design: scale not given: the % may be the effect or the level left; summary of the method: as §5
B16-F10 [18] = assay: Antitumor activity against mouse B16-F10 cells allografted in C57BL/6 mouse assessed as tumor growth inhibition at 10 mg/kg, ip administered for 14 days in presence of (2-phenylthiazol-4-yl)(3,4,5-trimethoxyphenyl)methanone; assay type: functional; conditions: B16-F10, 336 h, time 14 day, read-out: TGI; summary of the method: as §2
B16-F10 [19] = assay: cells; conditions: Mus musculus, B16-F10, 48 h
[20] = Toxicity in C57BL/6 mouse allografted with mouse B16-F10 cells assessed as body weight loss at 10 mg/kg, ip administered for 14 days; conditions: in vivo, 336 h
B16-F10 [21] = assay: Antiproliferative activity against mouse B16-F10 cells assessed as inhibition of cell viability measured for 48 hrs in presence of Entinostat by microplate reader based MTT assay; assay type: functional; conditions: B16-F10, 48 h; summary of the method: as §1
Tubulin (Sus scrofa) = Tubulin (Sus scrofa) (UniProt P02554+P02550); assay: Inhibition of pig brain tubulin polymerization at 10 uM measured after 20 mins by spectrometric method relative to control
Tubulin (Sus scrofa), sequence (P02550 whole entry, looked up): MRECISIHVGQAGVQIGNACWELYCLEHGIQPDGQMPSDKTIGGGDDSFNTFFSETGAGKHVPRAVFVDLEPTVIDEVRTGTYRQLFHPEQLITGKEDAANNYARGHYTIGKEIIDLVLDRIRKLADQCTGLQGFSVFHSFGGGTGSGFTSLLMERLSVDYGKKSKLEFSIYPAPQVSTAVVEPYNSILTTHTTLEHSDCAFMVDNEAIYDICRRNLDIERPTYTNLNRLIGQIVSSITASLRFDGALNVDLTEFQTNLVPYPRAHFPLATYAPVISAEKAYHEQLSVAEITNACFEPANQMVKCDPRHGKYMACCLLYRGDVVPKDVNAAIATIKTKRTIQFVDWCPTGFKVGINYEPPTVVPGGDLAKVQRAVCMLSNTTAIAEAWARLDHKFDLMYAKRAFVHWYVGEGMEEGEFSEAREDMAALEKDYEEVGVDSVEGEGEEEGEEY
Tubulin (Sus scrofa), sequence (P02554 whole entry, looked up): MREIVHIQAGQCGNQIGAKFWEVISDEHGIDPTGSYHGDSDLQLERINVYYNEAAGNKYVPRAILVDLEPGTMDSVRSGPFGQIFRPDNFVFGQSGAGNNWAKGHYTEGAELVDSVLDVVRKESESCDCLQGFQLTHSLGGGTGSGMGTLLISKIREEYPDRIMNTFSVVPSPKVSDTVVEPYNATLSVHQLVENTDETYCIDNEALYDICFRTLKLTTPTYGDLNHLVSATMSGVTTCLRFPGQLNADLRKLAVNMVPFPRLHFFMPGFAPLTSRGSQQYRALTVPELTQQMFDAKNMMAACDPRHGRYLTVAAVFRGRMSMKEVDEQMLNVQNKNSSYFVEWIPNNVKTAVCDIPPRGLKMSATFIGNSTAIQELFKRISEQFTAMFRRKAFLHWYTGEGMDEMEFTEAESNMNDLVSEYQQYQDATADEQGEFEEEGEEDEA
Summary of the method: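 Pig brain tubulin was purified by three assembly/disassembly cycles and then phosphocellulose chromatography. Compound at 10 μM in PEM buffer with 1 mM GTP and 5% glycerol at 37 °C. Polymerization followed at 340 nm; inhibition taken at 20 min versus vehicle control.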

Tubulin = Tubulin (Sus scrofa, UniProt P02554+P02550); assay: Inhibition of pig brain tubulin polymerization by spectrometric method
Summary of the method: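 Phosphocellulose-purified pig brain tubulin mixed with graded compound concentrations in PEM buffer (100 mM PIPES, 1 mM MgCl2, 1 mM EGTA) plus 1 mM GTP and 5% glycerol. Absorbance at 340 nm and 37 °C; plateau absorbance used to calculate IC50.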

B16-F10 [22] = assay: Inhibition of cell migration in mouse B16-F10 cells assessed as reduction in wound area measured at 100 nM incubated for 24 hrs by wound healing assay; assay type: functional; design: scale not given: the % may be the effect or the level left
Summary of the method: (§6)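 Confluent B16-F10 monolayers, seeded overnight, were scratched with a pipette tip and washed to remove debris. Cells were then treated, and phase-contrast images were taken at 0 and 24 h. Migration distance or wound area measured manually against DMSO control; n = 3.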

B16-F10 [23] = assay: Inhibition of cell migration in mouse B16-F10 cells assessed as reduction in wound area ratio measured at 100 nM incubated for 24 hrs by wound healing assay; assay type: functional; design: scale not given: the % may be the effect or the level left; summary of the method: as §6
B16-F10 [24] = assay: Antitumor activity against mouse B16-F10 cells allografted in C57BL/6 mouse assessed as reduction in tumor weight at 10 mg/kg, ip administered for 14 days in presence of Entinostat; assay type: functional, organism-based; conditions: time 14.0 day; summary of the method: as §2
[25] = Toxicity in C57BL/6 mouse allografted with mouse B16-F10 cells assessed as morphological abnormalities in kidney at 5 mg/kg, ip administered for 14 days in presence of Entinostat by H and E staining based analysis; assay type: organism-based; conditions: in vivo, 336 h, time 14 day; summary of the method: as §3
[26] = Cardiotoxicity in C57BL/6 mouse ssessed as shortening of QTc level in presence of Entinostat by ECG analysis; assay type: toxicity; summary of the method: as §4
[27] = In vivo inhibition of HDAC in tumor of mouse B16-F10 cells xenografted in C57BL/6 mouse assessed as increase in acetylated histone-H3 expression in presence of Entinostat by […] immunohistochemistry method; assay type: functional; design: scale not given: the % may be the effect or the level left; summary of the method: as §5
B16-F10 [28] = assay: Antitumor activity against mouse B16-F10 cells allografted in C57BL/6 mouse assessed as tumor growth inhibition at 10 mg/kg, ip administered for 14 days in presence of Entinostat; assay type: functional; conditions: B16-F10, 336 h, time 14 day, read-out: TGI; summary of the method: as §2

Compound | IC50 (HCT-116) [µM] | IC50 (B16-F10 [1]) [µM] | IC50 (Jurkat) [µM] | IC50 (A549) [µM] | IC50 [2] [µM] | IC50 [3] [µM] | Activity (B16-F10 [4]) [%] | viability at 0.1 µM (B16-F10 [5]) [%] | Activity (B16-F10 [6]) [%] | Activity (B16-F10 [7]) [%] | Activity (B16-F10 [8]) [%] | inhibition in vivo at 10 mg/kg (B16-F10 [10]) [%] | Activity [12] | Activity [14] | Activity [20] | other results
Nc1ccccc1NC(=O)c1ccc(CNC(=O)OCc2cccnc2)cc1 [ENTINOSTAT] | 1.72 | 2.26 | 0.69 | 1.71 | 5.56 | 12.9 | 42.17 | 59.9 | 16.3 | 22.4 | 1.37 | 47 | Non-Toxic | Toxic | Non-Toxic | Activity (B16-F10 [9]): Dde; Activity (B16-F10 [11]): Active; Activity [13]: Non-Toxic; Activity [15]: Non-Toxic; Activity [16]: 27.9%; Activity [17]: 16.3%; inhibition in vivo at 10 mg/kg (B16-F10 [18]): 53%; IC50 (B16-F10 [19]): 1.15 µM
COc1cc(C(=O)c2csc(-c3ccccc3)n2)cc(OC)c1OC | 0.07 | 0.98 | 0.03 | 0.19 | 1.69 | 1.94 | 76.58 | 60.7 | 29.1 | 0.49 | 0.75 | 25 | Non-Toxic | Toxic | Non-Toxic | IC50 (B16-F10 [21]): 1.15 µM; inhibition (Tubulin (Sus scrofa)): 78%; IC50 (Tubulin): 7.9 µM; Activity (B16-F10 [22]): 16.2%; Activity (B16-F10 [23]): 16.24%; Activity (B16-F10 [24]): Active; Activity [25]: Non-Toxic; Activity [26]: Non-Toxic; Activity [27]: 16.3%; inhibition in vivo at 10 mg/kg (B16-F10 [28]): 53%
